# According to paper PMC5591795 (Clinical Pharmacokinetics, 2017):
# Read-outs that look alike come from different tables or passages of the source. Numbered stars: 1 amine (or outer) side, 2 acyl side, 3 side chain; on linkers, the order of the positions; unused ones are H or OH. Bridge positions count the residues as written; N and C are the ends. Square brackets hold non-standard residues; d marks the D form. Peptide text beside a SMILES is read from it. * marks the point of attachment. hTyr(3S-OH,4S-OH,3'-OSO3H) = N[C@H](C(=O)O)[C@H](O)[C@@H](O)c1ccc(O)c(OS(=O)(=O)O)c1; Orn(4R-OH,5R-OH) = O=C([C@H](C[C@@H](O)[C@@H](O)N[*:3])N[*:1])[*:2]; Pro(3S-OH,4S-Me) = C[C@H]1CN[C@H](C(=O)O)[C@H]1O; X1 = CCCCCOc1ccc(-c2cc(-c3ccc(C(=O)*)cc3)no2)cc1; Gln(3R-OH) = NC(=O)C[C@@H](O)[C@H](N)C(=O)O; Hyp = O=C(O)[C@@H]1C[C@@H](O)CN1
# Key:
# [1] = cited from earlier work
# [2] = cited from earlier work; remark: listed apart in the source
# [3] = cited from earlier work; remark: listed apart in the source
# [4] = statement without reference; cited from earlier work
# [5] = Population pharmacokinetic model of micafungin in ICU patients; type: in vivo; settings: human, plasma, iv, 100 mg
# How it was run: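 ICU adults (n = 20; suspected or proven fungal infection) received 100 mg QD IV over ~1 h. Plasma was sampled on day 3 (±1) pre-dose and 0.5–24 h post start infusion, on day 7 (±1) in six samples to 24 h, and as daily troughs. Drug was measured by UPLC-fluorescence. The model was fitted by FOCE with interaction, with IOV on CL and V and albumin, CVVH and SOFA tested as covariates.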
compound,measurement,setting,value
Anidulafungin,V in critically ill patients compared with healthy volunteers,[1],equal
caspofungin,CL and V in critically ill patients compared with healthy volunteers,[1],identical
"CCCCCOc1ccc(-c2cc(-c3ccc(C(=O)N[C@H]4C[C@@H](O)[C@@H](O)NC(=O)[C@@H]5[C@@H](O)[C@@H](C)CN5C(=O)[C@H]([C@H](O)CC(N)=O)NC(=O)[C@H]([C@H](O)[C@@H](O)c5ccc(O)c(OS(=O)(=O)O)c5)NC(=O)[C@@H]5C[C@@H](O)CN5C(=O)[C@H]([C@@H](C)O)NC4=O)cc3)no2)cc1 [micafungin] (X1-[Orn(4R-OH,5R-OH)]T[Hyp][hTyr(3S-OH,4S-OH,3'-OSO3H)][Gln(3R-OH)][Pro(3S-OH,4S-Me)]; lactam 1-C)",solubility in water,[2],freely soluble in water
same,tolerability,[3]; doses of 8 mg/kg,well tolerated
same,tolerability,[3]; therapy with 150–200 mg QD,well tolerated
same,protein binding,[4],highly protein bound
same,metabolism,[1],only a small fraction is metabolised
same,CL,[1]; healthy volunteers,0.55 L/h
same,V (V 1 and V 2 together),[1]; healthy volunteers,13.9 L
same,Vd,[5],21.2 L
